Test results from ChEMBL document CHEMBL1123566, “Synthesis and cardiac electrophysiological activity of 2- and 3-[(substituted phenyl)alkyl]quinuclidines. Structure-activity relationships” (1987).
Several values for one entry are separate records, joined by “and”; a condition that tells them apart may be missing. Identical values can stand only once.

Legend:
[1] = test system: Canis familiaris; experiment: Heart rate was determined by intraduodenal administration of two dosages of 30 mg/kg of compound in anesthetized dogs. Value was reported for experiment 1; assay type: functional, Canis lupus familiaris
Outline: (§1)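 Anesthetized dogs; compound given intraduodenally, generally as two doses, the second a cumulative (high) dose. LV functional refractory period and conduction time measured 15, 30 and 45 min after dosing; heart rate and blood pressure measured during nonpacing intervals. Values are % change from control, given per individual animal. Active if FRP or CT prolonged by ≥12%.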

[2] = test system: Canis familiaris; experiment: Heart rate was determined by intraduodenal administration of two dosages of 30 mg/kg of compound in anesthetized dogs. Value was reported for experiment 2; assay type: functional, Canis lupus familiaris; outline: as §1
[3] = test system: Canis familiaris; experiment: Conduction time was determined by intraduodenal administration of 30 mg/kg (high dose) of compound in anesthetized dogs. Value was reported for experiment 1; assay type: functional, Canis lupus familiaris; outline: as §1
[4] = test system: Canis familiaris; experiment: Conduction time was determined by intraduodenal administration of 30 mg/kg (high dose) of compound in anesthetized dogs. Value was reported for experiment 2; assay type: functional, Canis lupus familiaris; outline: as §1
[5] = test system: Canis familiaris; experiment: Conduction time was determined by intraduodenal administration of 10 mg/kg (low dose) of compound in anesthetized dogs. Value was reported for experiment 1; assay type: functional, Canis lupus familiaris; outline: as §1
[6] = test system: Canis familiaris; experiment: Conduction time was determined by intraduodenal administration of 10 mg/kg (low dose) of compound in anesthetized dogs. Value was reported for experiment 2; assay type: functional, Canis lupus familiaris; outline: as §1
[7] = test system: Canis familiaris; experiment: Heart rate was determined by intraduodenal administration of two dosages of 10 mg/kg of compound in anesthetized dogs. Value was reported for experiment 1; assay type: functional, Canis lupus familiaris; outline: as §1
[8] = test system: Canis familiaris; experiment: Heart rate was determined by intraduodenal administration of two dosages of 10 mg/kg of compound in anesthetized dogs. Value was reported for experiment 2; assay type: functional, Canis lupus familiaris; outline: as §1
[9] = test system: Canis familiaris; experiment: Left ventricular refractory period was determined by intraduodenal administration of 10 mg/kg (low dose) of compound in anesthetized dogs. Value was reported for experiment 1; assay type: functional, Canis lupus familiaris, Cardiac ventricle; details: 10 mg/kg
Outline: (§2)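 Anesthetized dogs received two intraduodenal doses, the second cumulative (low dose/high dose). Left ventricular FRP and CT were measured 15, 30 and 45 min after dosing. Heart rate and mean blood pressure were taken during nonpacing intervals. Values are percent change from control. The vehicle was 5% dextrose in water/tragacanth. Activity was defined as ≥12% prolongation of FRP or CT.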

[10] = test system: Canis familiaris; experiment: Left ventricular refractory period was determined by intravenous administration of two dosages (high/low) of 3 mg/kg of compound in anesthetized dogs. Value was reported for experiment 1; assay type: functional, Canis lupus familiaris, Cardiac ventricle
[11] = test system: Canis familiaris; experiment: Left ventricular refractory period was determined by intravenous administration of two dosages (high/low) of 3 mg/kg of compound in anesthetized dogs. Value was reported for experiment 2; assay type: functional, Canis lupus familiaris, Cardiac ventricle
[12] = test system: Canis familiaris; experiment: Left ventricular refractory period was determined by intraduodenal administration of 30 mg/kg (high dose) of compound in anesthetized dogs. Value was reported for experiment 1; assay type: functional, Canis lupus familiaris, Cardiac ventricle; outline: as §2
[13] = test system: Canis familiaris; experiment: Left ventricular refractory period was determined by intraduodenal administration of 30 mg/kg (high dose) of compound in anesthetized dogs. Value was reported for experiment 2; assay type: functional, Canis lupus familiaris, Cardiac ventricle; outline: as §2
[14] = test system: Canis familiaris; experiment: Mean arterial blood pressure was determined by intraduodenal administration of two dosages of 30 mg/kg of compound in anesthetized dogs. Value was reported for experiment 1; assay type: functional, Canis lupus familiaris; outline: as §2
[15] = test system: Canis familiaris; experiment: Mean arterial blood pressure was determined by intraduodenal administration of two dosages of 30 mg/kg of compound in anesthetized dogs. Value was reported for experiment 2; assay type: functional, Canis lupus familiaris; outline: as §2
[16] = test system: Canis familiaris; experiment: Mean arterial blood pressure was determined by intraduodenal administration of two dosages of 10 mg/kg of compound in anesthetized dogs. Value was reported for experiment 1; assay type: functional, Canis lupus familiaris; outline: as §2
[17] = test system: Canis familiaris; experiment: Mean arterial blood pressure was determined by intraduodenal administration of two dosages of 10 mg/kg of compound in anesthetized dogs. Value was reported for experiment 2; assay type: functional, Canis lupus familiaris; outline: as §2
[18] = species: Canis familiaris; experiment: In vitro electrophysiological evaluation in canine cardiac ventricular muscle reported as maximum % change for conduction time(CT) at 0.1-10 uM concentration range; concentration at which it occurred is 0.1 uM.; assay type: functional, Canis lupus familiaris, Muscle tissue
Outline: (§3)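 Canine right ventricle and papillary muscle strips in oxygenated Tyrode's solution, fitted with stimulating and recording electrodes. The extra-stimulus conduction-interval method was adapted for in vitro use. FRP and CT were read from a conduction-interval curve before and after various compound concentrations, and expressed as percent change from control. Compounds were taken from 10 mM deionized-water stock into Tyrode's. Each strip was used once as its own control.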

[19] = species: Canis familiaris; experiment: In vitro electrophysiological evaluation in canine cardiac ventricular muscle reported as % change for the functional refractory period (FRP) at 10 uM at concentration range of 0.1-10 uM; set-up: species or system Canis lupus familiaris, Muscle tissue; outline: as §3
[20] = species: Canis familiaris; experiment: In vitro electrophysiological evaluation in canine cardiac ventricular muscle reported as maximum % change for functional refractory period (FRP) at 0.1-10 uM concentration range; concentration at which it occurred is 10 uM.; set-up: species or system Canis lupus familiaris, Muscle tissue; outline: as §3
[21] = species: Canis familiaris; experiment: In vitro electrophysiological evaluation in canine cardiac Purkinje fibres reported as percent change Vmax at 10 uM at concentration range of 0.1-100 uM; Minimal (<10% decrease or increase in Vmax).; assay type: functional, organism-based; details: Canis lupus familiaris, Purkinje fiber
Outline: (§4)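 Canine cardiac Purkinje fibres, intracellular microelectrode recording, paced at a basic cycle length of 1 s. APD95 and Vmax read simultaneously. Compound: 10 mM stock in deionized water, diluted into Tyrode's solution, tested over the stated concentration range. Each fibre used once as its own control. Result is % change from control, given at 10 µM or as the maximum with its concentration. M = <10% decrease or an increase in Vmax.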

[22] = species: Canis familiaris; experiment: In vitro electrophysiological evaluation in canine cardiac Purkinje fibres reported as percent change Vmax at 10 uM at concentration range of 0.1-10 uM; Minimal (<10% decrease or increase in Vmax).; assay type: functional; details: Canis lupus familiaris, Purkinje fiber; outline: as §4
[23] = species: Canis familiaris; experiment: In vitro electrophysiological evaluation in canine cardiac Purkinje fibres reported as percent change Vmax at 10 uM at concentration range of 1-100 uM; assay type: functional; details: Canis lupus familiaris, Purkinje fiber; outline: as §4
[24] = species: Canis familiaris; experiment: (§5) In vitro electrophysiological evaluation in canine cardiac occurred is 100 uM.; assay type: functional; details: Canis lupus familiaris; Heart
[25] = species: Canis familiaris; experiment: as §5; assay type: functional; details: Canis lupus familiaris; Heart; remark: listed apart in the source
[26] = species: Canis familiaris; experiment: In vitro electrophysiological evaluation in canine cardiac Purkinje fibres reported as percent change Vmax at 10 uM at concentration range of 0.1-100 uM; assay type: functional; details: Canis lupus familiaris, Purkinje fiber; outline: as §4
[27] = species: Canis familiaris; experiment: In vitro electrophysiological evaluation in canine cardiac ventricular muscle reported as % change for conduction time(CT) at 0.1-10 uM concentration range; Minimal (<10% decrease or increase inCT).; assay type: functional, Canis lupus familiaris, Muscle tissue
[28] = species: Canis familiaris; experiment: as §5; assay type: functional, organism-based; details: Canis lupus familiaris; Heart
[29] = species: Canis familiaris; experiment: as §5; assay type: functional; details: Canis lupus familiaris; Heart; remark: listed apart in the source
[30] = species: Canis familiaris; experiment: In vitro electrophysiological evaluation in canine cardiac Purkinje fibres reported as maximum percent change Vmax concentration range of 0.1-10 uM; Minimal (<10% decrease or increase in Vmax).; assay type: functional; details: Canis lupus familiaris; Purkinje fiber; outline: as §4
[31] = species: Canis familiaris; experiment: (§6) In vitro electrophysiological activity in canine cardiac occurred is 10 uM.; assay type: functional, Canis lupus familiaris, Heart
[32] = species: Canis familiaris; experiment: (§7) In vitro electrophysiological activity in canine cardiac occurred is 1 uM.; assay type: functional, Canis lupus familiaris, Heart
[33] = species: Canis familiaris; experiment: as §6; assay type: functional, Canis lupus familiaris, Heart; remark: listed apart in the source
[34] = species: Canis familiaris; experiment: as §7; assay type: functional, Canis lupus familiaris, Heart; remark: listed apart in the source
[35] = species: Canis familiaris; experiment: In vitro electrophysiological evaluation in canine cardiac Purkinje fibres reported as % change for action potential duration at 10 uM at 1-100 uM concentration range; assay type: functional, Canis lupus familiaris, Purkinje fiber; outline: as §4
[36] = species: Canis familiaris; experiment: In vitro electrophysiological evaluation in canine cardiac Purkinje fibres reported as % change for action potential duration at a concentration of 10 uM; assay type: functional, Canis lupus familiaris, Purkinje fiber; outline: as §4
[37] = species: Canis familiaris; experiment: In vitro electrophysiological activity in canine cardiac occurred is 100 uM.; assay type: functional, Canis lupus familiaris, Heart
[38] = species: Canis familiaris; experiment: as §7; assay type: functional, Canis lupus familiaris, Heart; remark: listed apart in the source

## OC1C2CCN(CC2)C1CCCc1ccc(Cl)cc1 (stereo not drawn)
[1]
  HR: -14%
[2]
  HR: -9%
[3]
  CT: 7%
[4]
  CT: 8%
[5]
  CT: 5%
[6]
  CT: 4%
[7]
  HR: -6%
[8]
  HR: -7%
[9]
  LV FRP: 4% and 7%
[10]
  FRP: 12%
[11]
  FRP: 8%
[12]
  LV FRP: 3%
[13]
  LV FRP: 9%
[14]
  Mean blood pressure: 14%
[15]
  Mean blood pressure: -3%
[16]
  Mean blood pressure: 14%
[17]
  Mean blood pressure: 0%
[18]
  CT: 11%
[19]
  FRP: 21%
[20]
  FRP: 21%
[21]
  Vmax: < 10%
[22]
  Vmax: < 10%
[23]
  Vmax: -13%
[24]
  Vmax: 100%
[25]
  Vmax: 100%
[26]
  Vmax: -24% and -20%
[27]
  CT: <10%
[28]
  Vmax: -48%
[29]
  Vmax: 100%
[30]
  Vmax: < 10%
[31]
  APD95: 14% and 40%
[32]
  APD95: 25% and 15%
[33]
  APD95: 13%
[34]
  APD95: 30%
[35]
  APD95: 13%
[36]
  APD95: 12%
[37]
  APD95: -24% and -7%
[38]
  APD95: 41%
